Screening data: PubChem, The Scripps Research Institute Molecular Screening Center
S1P4 ag – S1P4 receptor agonists, primary screen, cell-based; Sphingosine 1-phosphate receptor 4 (Homo sapiens), O95977; S1P4-expressing cell line, agonist reporter assay; activation, % at 4.98 µM; 220,000 compounds, 0.35% hits; AID 1509, 2009; in the data active = activation above about 11%
Target sequence (O95977 whole entry, looked up): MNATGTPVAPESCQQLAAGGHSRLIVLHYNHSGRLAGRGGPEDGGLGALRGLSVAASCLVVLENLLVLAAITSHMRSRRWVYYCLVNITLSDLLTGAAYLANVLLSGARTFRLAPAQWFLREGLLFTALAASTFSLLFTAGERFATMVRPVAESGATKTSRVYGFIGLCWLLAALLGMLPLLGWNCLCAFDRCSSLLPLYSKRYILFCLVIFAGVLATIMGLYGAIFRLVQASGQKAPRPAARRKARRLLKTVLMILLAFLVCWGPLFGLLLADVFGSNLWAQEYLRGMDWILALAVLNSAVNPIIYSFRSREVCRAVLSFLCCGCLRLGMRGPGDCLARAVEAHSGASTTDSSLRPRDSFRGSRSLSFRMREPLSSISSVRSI
NPY-Y1 PAM-ag – NPY-Y1 receptor potentiators or agonists, primary screen, cell-based. Neuropeptide Y receptor type 1 (Homo sapiens), P25929. NPY-Y1 expressing cells, potentiator/agonist activation. activation, % at 3.6 µM. 220,000 compounds, 0.37% hits; in the data active = activation above about 33%, passing the limit was not always enough;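 also: cells stimulated with NPY at EC10 then isoproterenol at EC100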
NPY Y2 blocker – NPY-Y2 receptor antagonists, primary screen, cell-based. 140,000 compounds, 0.99% hits. NPY-Y2 expressing cells, antagonist mode. Neuropeptide Y receptor type 2 (Homo sapiens), P49146. AID 793, 2007. inhibition, % at 2.7 µM
NPY-Y1 antag – NPY-Y1 receptor antagonists, primary screen, cell-based | Neuropeptide Y receptor type 1 (Homo sapiens), P25929 | HEK293-CNG Y1 cells, membrane potential fluorescence; NPY at EC95, then isoproterenol | inhibition, % at 3.6 µM | 200,000 compounds, 1% hits | AID 1040, 2008;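 active = inhibition above the campaign mean inhibition of all tested compounds plus 3 SD, cut at about 20% in these data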
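Assay system: HEK293 Y1/CNG channel cell line; Doses: single compound dose of 3.6 µM, 0.4% DMSO; Timing: dye 3 h, compound 60 min room temperature, stimulation 45 min; Technique: Membrane-potential fluorescent dye readout; Measure: % inhibition of NPY effect.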
NPY2 pot ag – NPY-Y2 potentiators or agonists, primary screen, cell-based | Neuropeptide Y receptor type 2 (Homo sapiens), P49146 | cells expressing NPY-Y2, potentiator/agonist read-out | activation, % at 3.6 µM | 220,000 compounds, 0.45% hits | AID 1359, 2008; in the data active = activation above about 27%;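 also: cells stimulated with NPY near EC25 plus isoproterenol at EC100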
S1P4 antagonist – S1P4 receptor antagonists, primary screen, cell-based; S1P4-expressing cells, antagonist mode, reporter read-out; Sphingosine 1-phosphate receptor 4 (Homo sapiens), O95977; 220,000 compounds, 0.26% hits; inhibition, % at 4.98 µM; AID 1510, 2009; in the data active = inhibition above about 29%
NPY1 antag conf – NPY-Y1 receptor antagonists, retest of hits, confirmation, HEK293-CNG cells, membrane potential fluorescence, triplicate | shares compounds with NPY-Y1 antag | cAMP; NPY challenge against isoproterenol-raised cAMP | inhibition, % at 3.6 µM | 1,200 compounds, 21% hits | AID 1254, 2008; in the data active = inhibition above about 20%
NPY-Y2 antag ct – NPY-Y2 receptor antagonists, selectivity check, confirmation, counter-screen for NPY-Y1 antagonist project, HEK293-CNG cells, membrane potential fluorescence, triplicate. shares compounds with NPY-Y1 antag. antagonism; cells given NPY, then isoproterenol. inhibition, % at 3.6 µM. 1,200 compounds, 28% hits
Of the large screens only hits and unclear results are named; the others gave an inactive call (follow-up assays come after a bar, where shown). Hits are enriched below; roughly 2.4% of the tested compounds scored in any of these assays. Rule as the data show it, unless noted: active = inhibition above about 17%; inactive = the rest.

Cc1ccc(-n2cc(CN3CCN(Cc4nccn4C)CC3)c(-c3ccc(F)cc3)n2)cc1	NPY-Y1 antag 31 (no result: NPY Y2 blocker) | NPY1 antag conf inactive | NPY-Y2 antag ct 19
C/C(N)=C(/C#N)C(=O)COC(=O)CNC(=O)c1ccc(Cl)cc1Cl	none (no result: NPY Y2 blocker)
COc1cccc(CNC(=S)NC2CCCC2)c1	none
COc1cccc(OCc2nc3ncc(Br)cc3[nH]2)c1	NPY-Y1 antag 24 | NPY1 antag conf inactive | NPY-Y2 antag ct inactive
c1csc(-c2nn3c(C4COc5ccccc5O4)nnc3s2)c1 (configuration not stated)	NPY-Y1 antag 24.3 | NPY1 antag conf inactive | NPY-Y2 antag ct inactive
COc1ccc(-c2cc(C(F)(F)F)nc(N3CCCCCC3)n2)cc1	none
COc1cccc(NC(=O)c2cc(-c3ccncc3)nc3c(C)cc(C)cc23)c1	NPY-Y1 antag 22.2 (no result: NPY Y2 blocker) | NPY1 antag conf 28.3 | NPY-Y2 antag ct 29.3
COC(=O)c1cc2c(ccn2-c2ccc(F)cc2)n1Cc1ccc(OC(C)=O)cc1	none
CC(C)Nc1nnc(SC(C)C(=O)Nc2ccc(Cl)cn2)s1 (configuration not stated)	none (no result: NPY Y2 blocker)
O=c1cc(CN2CCN(c3ccccc3)CC2)c2c(ccc3ccccc32)o1	NPY-Y1 antag 44 | NPY1 antag conf 36 | NPY-Y2 antag ct 57
Cc1ccc(C(=O)Nc2cc([N+](=O)[O-])ccc2C)cc1	none (no result: NPY Y2 blocker)
CC1CCC(C(C)C)C(OC(=O)Cn2c(-c3ccc(Br)cc3)[n+](C)c3ccccc32)C1 (configuration not stated)	NPY-Y1 antag 44 (no result: NPY Y2 blocker) | NPY1 antag conf 37 | NPY-Y2 antag ct 41
Fc1ccc(-c2nn3c(C4COc5ccccc5O4)nnc3s2)cc1 (configuration not stated)	NPY-Y1 antag 21.0 | NPY1 antag conf inactive | NPY-Y2 antag ct inactive
Cc1ccc(-n2cc(CNCCCn3ccnc3C)c(-c3ccc(F)cc3)n2)cc1	NPY-Y1 antag 28 (no result: NPY Y2 blocker) | NPY1 antag conf 25 | NPY-Y2 antag ct 35
COc1ccc(-c2cc(C(F)(F)F)nc(N3CCN(C)CC3)n2)cc1	NPY-Y1 antag 25.0 | NPY1 antag conf inactive | NPY-Y2 antag ct inactive
CCOc1cc(/C=C2\CCC/C(=C\c3cc(Cl)c(O)c(OCC)c3)C2=O)cc(Cl)c1O	NPY-Y1 antag 44.0 | NPY1 antag conf 45.2 | NPY-Y2 antag ct 44.0
CCOC(=O)Cc1cnc(NC(=O)CSc2nc(N)cc(N)n2)s1	none (no result: NPY Y2 blocker)
CCCCN(C)C(=O)Cc1c(OC)ccc2cc(Br)ccc12	NPY-Y1 antag 21 | NPY1 antag conf inactive | NPY-Y2 antag ct inactive
CCCn1c(=N)n(CC(O)c2ccc(C)cc2)c2ccccc21 (configuration not stated)	none (no result: NPY Y2 blocker, NPY-Y1 antag)
S=C1NCCNC(=S)NCCOCCOCCOCCN1	none (no result: NPY Y2 blocker)
CCNc1nc(NC(C)C)nc(SCCOC(=O)c2ccccc2)n1	none
O=C(Nc1ncc(Cc2ccc(SC(F)F)cc2)s1)c1ccccc1	NPY-Y1 antag 21 | NPY1 antag conf inactive | NPY-Y2 antag ct inactive
N#Cc1ccc(CSc2nnc(-c3ccccc3)n2Cc2ccco2)cc1	NPY-Y1 antag 32.8 | NPY1 antag conf inactive | NPY-Y2 antag ct inactive
COc1ccc(CCN2C(=O)C(O)=C(C(=O)c3ccco3)C2c2cccs2)cc1OC (configuration not stated)	NPY-Y1 antag 23 | NPY1 antag conf inactive | NPY-Y2 antag ct inactive
Cc1ccc(NC(=O)C(c2ccccc2)C2CCCC2)cc1 (configuration not stated)	NPY-Y1 antag 24 | NPY1 antag conf inactive | NPY-Y2 antag ct inactive
COc1ccccc1N1CCN(C(c2cccs2)C(C)NC(=O)c2ccco2)CC1 (configuration not stated)	none (no result: NPY Y2 blocker, NPY-Y1 antag)
COc1ccccc1CCNC(=O)c1nc(-c2cccs2)no1	NPY-Y1 antag 24 (no result: NPY Y2 blocker) | NPY1 antag conf inactive | NPY-Y2 antag ct inactive
COc1cccc(N2C(C(C)=O)=NN(c3ccccc3)C2c2ccc(N3CCOCC3)cc2)c1 (configuration not stated)	none
CCCCCC(=O)C(=O)c1ccc(O)cc1O	none (no result: NPY Y2 blocker, NPY-Y1 antag)
Cc1cc(Cl)ccc1OCCCC(=O)NCCN1C(=O)S/C(=C\c2cccnc2)C1=O	none
COc1ccc(N=C2C(=Nc3ccc(OC)cc3)N(c3ccc(OC)cc3)C(=S)N2c2ccccc2)cc1	none
COC(=O)c1c(NC(=O)CSc2nc3nc(C)cc(C)n3n2)sc(C)c1C	none
CCOC(=O)c1sc2nc(C)nc(SCC(=O)N(C)C3CCS(=O)(=O)C3)c2c1C (configuration not stated)	none (no result: NPY Y2 blocker)
CC1CCN(c2ccccc2NC(=O)c2ccc(C#N)cc2F)CC1	none (no result: NPY Y2 blocker)
CCCOc1ccc(N2C(=O)CC(SCc3nc4ccccc4[nH]3)C2=O)cc1 (configuration not stated)	none (no result: NPY Y2 blocker)
COc1cccc(OC)c1OCCCOc1ccc(C)cc1Br	none
COc1ccccc1NC(=O)COC(=O)C1CCN(/C=C/C(=O)C(F)(F)F)CC1	none
N=c1n(Cc2ccccc2)c2ccccc2n1CC(O)c1ccccc1 (configuration not stated)	NPY-Y1 antag 28 | NPY1 antag conf inactive | NPY-Y2 antag ct inactive
COCCOC(=O)c1[nH]c2c(c1C)C(=O)CC(c1cccs1)C2 (configuration not stated)	none (no result: NPY Y2 blocker)
COc1cccc(N2CCN(C(=O)C3CCN(S(=O)(=O)c4cccs4)CC3)CC2)c1	none (no result: NPY Y2 blocker)
O=C(NCCN1CCOCC1)c1cccn2c(=O)c3c4c(sc3nc12)CCCC4	none (no result: NPY Y2 blocker, NPY-Y1 antag)
O=C(CCCc1cccs1)Nc1nc(-c2ccc(F)cc2)cs1	NPY-Y1 antag 25 | NPY1 antag conf inactive | NPY-Y2 antag ct inactive
CCOC(=O)c1[nH]c(C)c(C(=O)N2CCc3ccccc32)c1C	NPY-Y1 antag 32 | NPY1 antag conf inactive | NPY-Y2 antag ct inactive
Cc1c(C(=O)OCC(C)C)[nH]c2c1C(=O)CC(c1cccs1)C2 (configuration not stated)	NPY-Y1 antag 30.0 | NPY1 antag conf inactive | NPY-Y2 antag ct 23.7
O=[N+]([O-])c1cccc(-c2noc(COc3ccccc3)n2)c1	NPY-Y1 antag 25 (no result: NPY Y2 blocker) | NPY1 antag conf inactive | NPY-Y2 antag ct inactive
C=CCNc1nc(N)c([N+](=O)[O-])c(NCCO)n1	none (no result: NPY Y2 blocker, NPY-Y1 antag)
COn1c(=O)c(-c2cccs2)[n+]([O-])c2ccccc21	NPY-Y1 antag 25 | NPY1 antag conf inactive | NPY-Y2 antag ct inactive
S=c1nc[nH]c2c1[nH]c1ccccc12	NPY-Y1 antag 39 | NPY1 antag conf inactive | NPY-Y2 antag ct inactive
